Calls of active or inactive are those of the source. No cut-off for these calls is given here.
Key:
[1] = Thiol-reactivity using 13C-labeled La antigen containing reactive cysteine C245 at 400 uM at 37 degreeC for 90 mins in absence of DTT by 2D 1H-13C HMQC ALARM NMR spectroscopy; assay type: ADME; conditions: 1.5 h
Summary of the method: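 ALARM NMR: compound (400 μM final) was incubated with 13C-methyl-labeled La antigen (50 μM final) at 37 °C for 90 min, without and with 20 mM DTT. Reactivity was scored from 13C-methyl chemical shift changes and attenuation of diagnostic peaks in 1H-13C HMQC spectra without DTT.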

[2] = Thiol-reactivity using La antigen containing reactive cysteine C245 at 0.5 mM incubated for 1 hr by MS analysis based ALARM MSPS analysis; conditions: 500 µM
[3] = tested on: A549; assay: Inhibition of TNFalpha-induced canonical NF-kappaB signaling (unknown origin) expressed in human A549 cells at 20 uM […] by NF-kappaB-driven luciferase reporter gene assay; assay type: cell-based; conditions: time 500.0 min
[4] = Toxicity in African green monkey Vero cells assessed as reduction in cell viability incubated for 48 hrs by Alamar blue assay; assay type: cell-based, Chlorocebus sabaeus
[5] = tested on: HEK293; assay: Inhibition of TNFalpha-induced canonical NF-kappaB signaling (unknown origin) expressed in HEK293 cells assessed as residual NF-kappaB activity at 7.5 uM pre-incubated for 30 mins followed by TNFalpha stimulation for 8 hrs by NF-kappaB-driven SEAP assay; conditions: Homo sapiens, time 510.0 min
[6] = tested on: HEK293; assay: Inhibition of TNFalpha-induced canonical NF-kappaB signaling (unknown origin) expressed in HEK293 cells assessed as residual NF-kappaB activity at 7.5 uM pre-incubated for 30 mins followed by TNFalpha stimulation for 8 hrs by NF-kappaB-driven SEAP assay; assay type: cell-based; conditions: Homo sapiens, time 510.0 min
Summary of the method: (§1)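 HEK293 cells stably carrying an NF-κB-driven SEAP reporter were grown in DMEM with 10% FBS, penicillin/streptomycin and 0.5 mg/mL G418 at 37 °C, 5% CO2. They were seeded at 5,000 cells/well 24 h ahead. Compounds (1–7.5 μM, 0.5% DMSO final) were added for 30 min, then TNF-α at 22.5 ng/mL final for 8 h. Secreted SEAP in the medium was quantified chemiluminescently, relative to the induced control set as 100%.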

[7] = tested on: A549; assay: Inhibition of TNFalpha-induced canonical NF-kappaB signaling (unknown origin) expressed in human A549 cells assessed as residual NF-kappaB activity at 10 uM […] by NF-kappaB-driven luciferase reporter gene assay; assay type: cell-based; conditions: time 500.0 min
[8] = tested on: A549; assay: Inhibition of TNFalpha-induced canonical NF-kappaB signaling (unknown origin) expressed in human A549 cells assessed as residual NF-kappaB activity at 20 uM […] followed by TNFalpha stimulation for 8 hrs by NF-kappaB-driven luciferase reporter gene assay; assay type: cell-based; conditions: time 500.0 min
[9] = tested on: A549; assay: Inhibition of TNFalpha-induced canonical NF-kappaB signaling (unknown origin) expressed in human A549 cells at 10 uM […] by NF-kappaB-driven luciferase reporter gene assay; assay type: cell-based; conditions: time 500.0 min
[10] = tested on: HEK293; assay: Inhibition of TNFalpha-induced canonical NF-kappaB signaling (unknown origin) expressed in HEK293 cells at 7.5 uM pre-incubated for 30 mins followed by TNFalpha stimulation for 8 hrs by NF-kappaB-driven SEAP assay; assay type: cell-based; conditions: Homo sapiens, time 510.0 min; summary of the method: as §1

Question: Which results are given for `CCN(CC)c1ccc2c(C)c(-c3ccc(N4C(=O)C=CC4=O)cc3)c(=O)oc2c1`?
Answer: Activity [1]: Active; Activity [2]: Active

Question: With `C=C1C(=O)N[C@@H]2C3=CC(=O)CC3=C(C)CC[C@@H]12` as the compound, how does the inhibition [3] read?
Answer: inactive

Question: What about the IC50 at 48 h [4] of the same compound?
Answer: > 200 µM

Question: And the inhibition [5]?
Answer: inactive

Question: Which Activity [1] does the source give for `C=C1C(=O)O[C@H]2C3=C(c4ccccc4)C(=O)CC3=C(C)CC[C@H]12` here?
Answer: Active

Question: What about the Activity [2] of the same compound?
Answer: Active

Question: Which inhibition [3] does the source give for `C=C1C(=O)N[C@@H]2C3=C(c4ccccc4)C(=O)CC3=C(C)CC[C@@H]12` here?
Answer: inactive

Question: Which Activity [6] does the source give for `C=C1C(=O)O[C@@H]2[C@H]3O[C@]3(C)CC/C=C(\C)CC[C@@H]12` here?
Answer: 20%

Question: What about the Activity [7] of the same compound?
Answer: 53%

Question: Which Activity [6] does the source give for `C=C1C(=O)N(c2ccc(C(F)(F)F)cc2)[C@@H]2C3=C(c4ccccc4)C(=O)CC3=C(C)CC[C@@H]12` (relative stereo) here?
Answer: 44%

Question: And the Activity [8]?
Answer: 21%

Question: What about the Activity [7] of the same compound?
Answer: 62%

Question: And the Activity [1]?
Answer: Not Active

Question: What about the Activity [2] of the same compound?
Answer: Not Active

Question: With `C=C1C(=O)N(C(C)=O)[C@@H]2C3=CC(=O)CC3=C(C)CC[C@@H]12` (relative stereo) as the compound, how does the Activity [6] read?
Answer: 19%

Question: What about the Activity [8] of the same compound?
Answer: 28%

Question: What about the Activity [7] of the same compound?
Answer: 59%

Question: Which inhibition [3] does the source give for `C=C1C(=O)N(C)[C@@H]2C3=C(c4ccccc4)C(=O)CC3=C(C)CC[C@@H]12` (relative stereo) here?
Answer: inactive

Question: Which inhibition [9] does the source give for `C=C1C(=O)N(S(=O)(=O)c2ccc(C)cc2)[C@@H]2C3=C(c4ccccc4)C(=O)CC3=C(C)CC[C@@H]12` (relative stereo) here?
Answer: 100%

Question: And the inhibition [10]?
Answer: 100%

Question: With `C=C1C(=O)N(c2ccc(OC)cc2)[C@@H]2C3=C(c4ccccc4)C(=O)CC3=C(C)CC[C@@H]12` (relative stereo) as the compound, how does the inhibition [3] read?
Answer: inactive

Question: And the inhibition [5]?
Answer: inactive

Question: Which inhibition [3] does the source give for `C=C1C(=O)N(c2ccccc2)[C@@H]2C3=C(c4ccccc4)C(=O)CC3=C(C)CC[C@@H]12` (relative stereo) here?
Answer: inactive

Question: And the inhibition [5]?
Answer: inactive

Question: For `OC(Cn1cncn1)(Cn1cncn1)c1ccc(F)cc1F` [FLUCONAZOLE], which Activity [1] is on record?
Answer: Not Active

Question: What about the Activity [2] of the same compound?
Answer: Not Active

From ChEMBL document CHEMBL4706625, “Synthesis of Guaianolide Analogues with a Tunable α-Methylene-γ-lactam Electrophile and Correlating Bioactivity with Thiol Reactivity” (J Med Chem, 2020)
